According to ChEMBL document CHEMBL1138305, “Novel substituted (Z)-2-(N-benzylindol-3-ylmethylene)quinuclidin-3-one and (Z)-(+/-)-2-(N-benzylindol-3-ylmethylene)quinuclidin-3-ol derivatives as potent thermal sensitizing agents” (2007):

How the values were obtained:
HT-29 [1] = assay: Growth inhibition of HT29 cells assessed as relative survival at 150 uM after 2 hrs relative to control; assay type: functional, Homo sapiens
Method in brief: (§1)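 HT-29 colon carcinoma cells were exposed to drug for 2 h at 41°C, with DMSO as vehicle. Drug was then washed off and cells grown 14 days in fresh medium. Colonies of more than 50 cells were stained with crystal violet and counted. Survival was corrected for plating efficiency (vehicle, 2 h, 37°C) and for 2 h drug exposure at 37°C; vehicle at 41°C was set to 1.0. Student's t test.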

HT-29 [2] = assay: Cell survival of human HT29 cells at 150 uM after 2 hrs; assay type: functional; settings: HT-29, 2 h, read-out: Survival
HT-29 [3] = assay: Growth inhibition of HT29 cells assessed as relative survival at 50 uM after 2 hrs relative to control; assay type: functional, Homo sapiens; method in brief: as §1
HT-29 [4] = assay: Growth inhibition of HT29 cells at 50 uM after 2 hrs; assay type: functional; settings: Homo sapiens, HT-29, 2 h; method in brief: as §1

| SMILES | Survival (HT-29 [1]) | viability at 150 µM (HT-29 [2]) [%] | Survival (HT-29 [3]) | inhibition at 50 µM (HT-29 [4]) [%] |
| --- | --- | --- | --- | --- |
| Cc1ccc(Cn2cc(/C=C3/C(O)C4CCN3CC4)c3cc(Br)ccc32)cc1 (configuration not stated) | 0.78 | > 70 |  |  |
| OC1/C(=C/c2cn(Cc3ccc(F)cc3)c3ccccc23)N2CCC1CC2 (configuration not stated) |  | < 70 | 0.7 |  |
| OC1/C(=C/c2cn(Cc3ccc(Cl)cc3)c3ccc(Br)cc23)N2CCC1CC2 (configuration not stated) | 0.9 | > 70 |  |  |
| OC1/C(=C/c2cn(Cc3ccccc3Br)c3ccc(Br)cc23)N2CCC1CC2 (configuration not stated) | 0.58 | > 70 |  |  |
| O=C1/C(=C/c2cn(Cc3ccccc3)c3ccccc23)N2CCC1CC2 | 0.5 |  |  |  |
| Cc1ccc2c(c1)c(/C=C1/C(=O)C3CCN1CC3)cn2Cc1ccccc1 | 0.98 | > 70 |  |  |
| Cc1ccc(Cn2cc(/C=C3/C(=O)C4CCN3CC4)c3cc(Br)ccc32)cc1 | 1 | > 70 |  |  |
| O=C1/C(=C/c2cn(Cc3ccc(Cl)cc3)c3ccccc23)N2CCC1CC2 | 0.56 | > 70 |  |  |
| O=C1/C(=C/c2cn(Cc3ccc(F)cc3)c3ccccc23)N2CCC1CC2 | 0.71 | > 70 |  |  |
| O=C1/C(=C/c2cn(Cc3ccccc3Br)c3ccc(Br)cc23)N2CCC1CC2 | 0.96 | > 70 |  |  |
| Cc1ccc(Cn2cc(/C=C3/C(O)C4CCN3CC4)c3ccccc32)cc1 (configuration not stated) |  | < 70 | 0.59 |  |
| O=C1/C(=C/c2cn(Cc3ccc(F)cc3)c3ccc(Br)cc23)N2CCC1CC2 | 0.81 | > 70 |  |  |
| Cc1ccc(Cn2cc(/C=C3/C(=O)C4CCN3CC4)c3ccccc32)cc1 | 1 | > 70 |  |  |
| O=C1/C(=C/c2cn(Cc3ccccc3)c3ccc(Br)cc23)N2CCC1CC2 | 1 | > 70 |  |  |
| OC1/C(=C/c2cn(Cc3ccc(Cl)cc3)c3ccccc23)N2CCC1CC2 (configuration not stated) |  | < 70 | 0.07 |  |
| OC1/C(=C/c2cn(Cc3ccc(F)cc3)c3ccc(Br)cc23)N2CCC1CC2 (configuration not stated) | 0.52 | > 70 |  |  |
| COc1ccc(Cn2cc(/C=C3/C(O)C4CCN3CC4)c3cc(Br)ccc32)cc1 (configuration not stated) | 0.61 | > 70 |  |  |
| COc1ccc2c(c1)c(/C=C1/C(O)C3CCN1CC3)cn2Cc1ccccc1 (configuration not stated) |  | < 70 | 0.76 |  |
| Cc1ccc2c(c1)c(/C=C1/C(O)C3CCN1CC3)cn2Cc1ccccc1 (configuration not stated) | 1 | > 70 |  |  |
| Cc1ccc(Cn2cc(/C=C3/C(O)C4CCN3CC4)c3cc(C)ccc32)cc1 (configuration not stated) |  | < 70 | 0.59 |  |
| COc1ccc(Cn2cc(/C=C3/C(=O)C4CCN3CC4)c3cc(Br)ccc32)cc1 | 0.86 | > 70 |  |  |
| Cc1ccc(Cn2cc(/C=C3/C(=O)C4CCN3CC4)c3cc(C)ccc32)cc1 | 1 | > 70 |  |  |
| COc1ccc2c(c1)c(/C=C1/C(=O)C3CCN1CC3)cn2Cc1ccccc1 | 0.75 | > 70 |  |  |
| OC1/C(=C/c2cn(Cc3ccccc3)c3ccc(Br)cc23)N2CCC1CC2 (configuration not stated) | 0.59 | > 70 |  |  |
| O=C1/C(=C/c2cn(Cc3ccc(Cl)cc3)c3ccc(Br)cc23)N2CCC1CC2 | 1 | > 70 |  |  |
| OC1/C(=C/c2cn(Cc3ccccc3)c3ccccc23)N2CCC1CC2 (racemic) | 0.06 |  | 1 | 93 |
